Results from different studies.
Compare with care: the assays were run in different laboratories.
Cell line: WI-38
Effect on: cell growth or viability

| Compound | technique | time | measurement | result |
| --- | --- | --- | --- | --- |
| Cc1cccc(-n2ncc(Br)c(Br)c2=O)c1 | resazurin | 96 h | IC50 | 2.61 µM |
| N#Cc1cc2c(-c3ccccc3)n[nH]c2c(Nc2ccccc2)n1 | MTS | 48 h | IC50 | > 10 µM |
| Cc1nc(Nc2ncc(C(=O)Nc3c(C)cccc3Cl)s2)cc(N2CCN(CCO)CC2)n1 | MTT | 72 h | EC50 | 0.7 µM |
| c1ccc(CNCc2cc3c(-c4ccccc4)n[nH]c3c(Nc3ccccc3)n2)cc1 | MTS | 48 h | IC50 | 8.2 µM |
| CN(C)CCCOc1cc(NC(=O)c2cc(Cl)cc(C(=O)Nc3cc(OCCCN(C)C)c4ccccc4n3)n2)nc2ccccc12 | ATP luminescence | 72 h | IC50 | 3.6 µM |
| CS(=O)(=O)CCNCc1ccc(-c2ccc3ncnc(Nc4ccc(OCc5cccc(F)c5)c(Cl)c4)c3c2)o1 | MTT | 72 h | EC50 | 32 µM |
| CN(C)CCCOc1cc(NC(=O)c2cccc(C(=O)Nc3cc(OCCCN(C)C)c4ccccc4n3)n2)nc2ccccc12 | ATP luminescence | 72 h | IC50 | 2.1 µM |
| COc1cc(Nc2nc(C#N)cc3c(-c4ccccc4)n[nH]c23)cc(OC)c1OC | MTS | 48 h | IC50 | > 10 µM |
| C#CCOc1cc(C(=O)Nc2cc(OCCN)c3ccccc3n2)nc(C(=O)Nc2cc(OCCN)c3ccccc3n2)c1 | ATP luminescence | 72 h | IC50 | 4 µM |
| C=C(c1ccc(C(=O)O)cc1)c1cc2c(cc1C)C(C)(C)CCC2(C)C | MTT | 72 h | EC50 | 76 µM |
